# CSN deneddyl inh: blocks human CSN-mediated cullin deneddylation | hit rate 0.38% among 360,000 | Purified CSN, SCF-Nedd8-OG deneddylation, fluorescence polarization | inhibition, % at 12.5 µM;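 active means pattern-corrected inhibition above about 35%, with an unprinted fluorescence ratio check between 0.5 and 1.5, limit read from the data, passing the limit was not always enough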;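 further: 0% = enzyme with substrate and 100% = substrate without enzyme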
# Target sequence (Q92905 whole entry, looked up, one chain of several): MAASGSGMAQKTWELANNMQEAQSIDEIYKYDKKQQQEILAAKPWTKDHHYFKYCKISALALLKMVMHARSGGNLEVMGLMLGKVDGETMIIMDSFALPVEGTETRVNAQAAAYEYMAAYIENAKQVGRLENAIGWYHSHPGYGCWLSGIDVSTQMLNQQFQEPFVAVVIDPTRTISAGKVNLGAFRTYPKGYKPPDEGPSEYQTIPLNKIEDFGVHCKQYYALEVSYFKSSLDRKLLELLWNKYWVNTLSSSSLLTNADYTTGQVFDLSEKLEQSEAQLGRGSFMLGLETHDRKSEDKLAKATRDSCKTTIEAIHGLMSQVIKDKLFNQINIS
#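 test system = HEK293T-derived human Csn5 enzyme | amount = 0.24 nM Csn5 enzyme, final concentration | medium = Tris/NaCl/DTT buffer, pH 7.5 | schedule = 90 min reaction at room temperature | signal = FP | evaluation = inhibition of Csn5 cleavage, % | compound dosing = single dose of 12.5 µM compound with 0.25% DMSO | probe or stimulus = 10 nM SCFSkp2-Nedd8OG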
# LEDGF integ inh: blocks HIV-1 LEDGF/p75-dependent DNA integration; TR-FRET IN-LEDGF/p75 DNA integration, Eu/Cy5; inhibition, % at 3.7 µM; hit rate 0.64% among 370,000;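 active means inhibition above the screen-wide mean plus 3 SD, cut at about 13% in these data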;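 further: signal is the Cy5 over europium emission ratio at 671 and 618 nm; 0% = plate median of compound wells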
# ATG4B inhibitor: blocks human ATG4B protease cleavage of LC3 substrate; ATG4B cleavage of LC3-PLA2, NBD-HPC fluorescence, 1 h; hit rate 0.51% among 340,000; AID 504462; inhibition, % at 8.33 µM; in the data active means inhibition above about 40%
# Target sequence (Q9Y4P1 whole entry, looked up): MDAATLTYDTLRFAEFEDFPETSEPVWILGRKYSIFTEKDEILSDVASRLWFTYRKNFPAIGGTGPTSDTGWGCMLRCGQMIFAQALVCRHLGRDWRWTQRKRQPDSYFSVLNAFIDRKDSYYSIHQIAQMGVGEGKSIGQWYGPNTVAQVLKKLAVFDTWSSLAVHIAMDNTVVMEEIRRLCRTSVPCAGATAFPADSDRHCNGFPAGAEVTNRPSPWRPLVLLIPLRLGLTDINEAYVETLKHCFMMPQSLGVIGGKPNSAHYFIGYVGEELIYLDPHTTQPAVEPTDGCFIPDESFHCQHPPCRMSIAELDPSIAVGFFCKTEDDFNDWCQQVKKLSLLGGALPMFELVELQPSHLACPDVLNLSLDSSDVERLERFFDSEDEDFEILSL
# MBD2 DNA inh: inhibitors of human MBD2 binding to methylated oligonucleotide; TR-FRET; inhibition, % at 4.4 µM; Q9UBB5; hit rate 0.31% among 370,000; in the data active means inhibition above about 13%
# UHRF1 MBD2 ctr: UHRF1 methyl-DNA binding inhibition; inhibition, % at 4.4 µM; hit rate 0.75% among 370,000; UHRF1 binding to methylated oligo, TR-FRET; in the data active means inhibition above about 21%;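 further: UHRF1 SRA domain binding a hemimethylated CpG hairpin DNA probe; 0% = median of test compound wells and 100% = reference inhibitor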
# rCAG binder: molecules binding r(CAG) RNA repeats; r(CAG) RNA repeat, TO-PRO-1 dye displacement fluorescence; inhibition, % at 3 µM; hit rate 1.3% among 370,000;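 active means inhibition above the plate cutoff, the mean of all test compounds on that plate plus 3 SD, cut at about 35% in these data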;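 further: 0% = DMSO alone and 100% = 100 µM mitoxantrone as full dye displacement; higher means more dye released from RNA so lower well fluorescence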
# ATG4B conf: confirmation of human ATG4B inhibitors; shares compounds with ATG4B inhibitor; inhibition, % at 8.33 µM; ATG4B protease fluorescent substrate cleavage assay; hit rate 92% among 320; in the data active means inhibition above about 39%
# PLA2 counter: PLA2 (human) inhibition in ATG4B counter-screen. shares compounds with ATG4B inhibitor. purified PLA2, NBD-C6-HPC fluorescence, 45 min. inhibition, % at 8.33 µM. hit rate 66% among 1,600. AID 588402; in the data active means inhibition above about 50%
# * marks the source's active call; other numbers are inactive results; i = inactive; x = no result given. Rows were chosen to be rich in hits. Some 3.1% of all compounds tested hit in one or more screens of this group.
SMILES,CSN deneddyl inh,LEDGF integ inh,ATG4B inhibitor,MBD2 DNA inh,UHRF1 MBD2 ctr,rCAG binder,PLA2 counter,others
O=S1(=O)CC(O)C(NCc2cccnc2)C1 (stereo unspecified),0.6,-1.8,3.8,-1.2,-2.1,0.2,x,
Cc1nc(N2C(=O)C(=O)/C(=C(/O)c3ccccc3)C2c2ccco2)sc1C (stereo unspecified),3.9,-0.5,-4.1,2.0,-3.1,19.0,x,
O=C(NC(Cc1c[nH]c2ccccc12)C(=O)Nc1ccc(F)c([N+](=O)[O-])c1)c1cccs1 (stereo unspecified),-5.5,0.7,71.2*,0.6,-1.6,15.1,80.8*,
CC(C)C[C@@H](COCc1ccc(Cl)cc1)N1CCN(C(=O)c2ccc(C(F)(F)F)cc2)CCC1=O,1.8,-2.9,x,-2.3,0.7,-1.6,x,
N#C/C(=C/c1ccccc1[N+](=O)[O-])c1nc(C2CC2)cs1,-3.5,6.4,34.3,-5.7,-2.6,-0.8,x,
Cc1c(NC(=O)/C(C#N)=C/c2ccc(-c3ccc(Cl)c(Cl)c3)o2)c(=O)n(-c2ccccc2)n1C,2.8,-4.2,3.0,5.7,1.3,3.1,x,
CN(Cc1ccccc1)S(=O)(=O)c1ccc(NC(=S)NC(=O)C2CCCC2)cc1,-3.6,-2.0,50.4*,-4.0,-0.8,9.6,43.6,
C#CCNC(=O)C[C@H]1C[C@@]2(C(=O)OC)C(=C[C@H](C(C)(C)C)O[C@@H]2C)N(Cc2cccc3ccccc23)C1=O,x,-5.0,x,2.6,0.3,3.8,x,
COc1cccc(/C=C2/SC(=O)N(C)C2=O)c1OCc1ccc(C(=O)O)cc1,0.7,-1.8,0.7,3.1,2.1,12.1,x,
CN(C)c1ccc(C(=O)NCC2CCN(C(=O)C(=O)c3cccs3)CC2)cc1,x,-0.6,x,-0.5,-2.2,4.6,x,
CCCCOc1ccc(-c2cn3ccccc3n2)cc1[N+](=O)[O-],-2.0,0.6,44.6*,0.2,0.9,4.6,48.1,
COc1ccc(OC)c(NC(=O)CSc2nc3n[nH]c(C)c3c(=N)n2-c2cccc(Cl)c2C)c1,-5.0,1.1,-1.7,-2.3,-1.5,4.9,x,
Cc1cc(N2CCC[C@@H]2C)nc2ccccc12,x,-1.5,x,6.2,1.3,x,x,
O=C(O)CCN1C(=O)/C(=C\c2ccc(-c3nc4ccccc4s3)o2)SC1=S,i,x,-13.3,x,x,x,x,
O=C(N/N=C/c1coc2ccccc2c1=O)c1cccc([N+](=O)[O-])c1,-1.9,-2.0,45.9*,9.6,0.4,-0.9,-12.4,
CCCCOCCCNC(=O)C[C@H]1C[C@@]2(C(=O)OC)C(=C[C@H](C(C)C)O[C@@H]2C2CC2)N(CCc2ccc(OC)c(OC)c2)C1=O,x,-2.7,x,-6.7,-1.2,-0.9,x,
O=S1(=O)c2ccc(N3CCCC3)cc2Oc2ccccc2CN1Cc1cn(Cc2cccc(C(F)(F)F)c2)nn1,x,3.6,x,-3.3,0.9,11.3,x,
c1ccc(-c2ccccc2C2Cc3nnccc3CN2)cc1 (stereo unspecified),x,2.1,x,3.3,-1.8,9.2,x,
Cc1cccc(C(=O)Nc2scc(CC(C)C)c2C(=O)O)c1,6.5,4.8,73.2*,-0.7,0.3,22.9,68.1*,
COc1ccc2c(c1OC)C(=O)N1c3ccccc3C(=O)N(c3ccccc3)C21 (stereo unspecified),-1.0,-0.7,48.1*,0.6,0.4,-0.4,46.5,
O=C(NNC(=O)c1nn(-c2ccc(F)cc2)ccc1=O)c1ccccc1Cl,-4.8,-3.8,42.1*,2.2,-5.2,2.2,-21.1,
CCc1ccc(S(=O)(=O)Nc2cc(SCC(=O)O)c(O)c3ccccc23)cc1,35.0,5.6,-24.6,-7.3,-2.7,29.5,x,
CCOC(=O)c1c(N2C(=O)Nc3cc(Cl)c(Cl)cc3N2O)sc2c1CCCCC2,9.2,x,77.1*,x,x,x,92.1*,
O=C(c1cccnc1)n1nc(NCc2ccccc2)nc1NCc1ccccc1,-3.6,-1.3,41.8*,3.9,1.1,-6.7,30.9,
O=C1N[C@@H](c2ccccc2)COC(=O)[C@H](Cc2ccc(F)cc2)CC/C=C/C[C@@H]1CC(=O)N(CCO)Cc1ccccc1,-2.1,0.9,47.5*,1.7,-1.9,-1.4,57.1*,
SMILES,CSN deneddyl inh,LEDGF integ inh,ATG4B inhibitor,MBD2 DNA inh,UHRF1 MBD2 ctr,rCAG binder,PLA2 counter,others
OCC(CO)(CO)N=Cc1c(O)ccc2ccccc12,2.8,-0.1,-1.5,-3.1,-5.8,7.4,x,
O=C(OCCN1CCN(C2CN(Cc3cn(Cc4ccccc4Cl)nn3)S(=O)(=O)C2)CC1)c1cc2ccccc2o1 (stereo unspecified),x,-4.9,x,4.5,5.6,3.8,x,
CC(C)CCOc1ccc(/C=C2\CCn3c2nc2cc(C(=O)O)ccc2c3=O)cc1,7.0,1.0,96.7*,-2.0,0.4,12.1,91.9*,
COC(=O)[C@H](C(C)C)N(CCCc1cn(Cc2ccc(C)cc2)nn1)S(=O)(=O)c1ccc(F)cc1Br,x,-2.5,x,-5.2,1.4,3.5,x,
COC(=O)[C@H](CC(C)C)N1Cc2nnn(Cc3ccccc3)c2-c2cc(F)ccc2S1(=O)=O,x,2.0,x,-3.4,-0.3,-0.4,x,
Cc1cccc(C)c1OCc1cc(C(=O)N2CC3C[C@@H]4CC2C[C@H](C3)C4)no1,-3.2,-1.8,51.8*,-1.0,-0.6,-3.0,68.8*,
Cc1ccc(OCc2nnc(SCC(=O)c3ccccc3)n2Cc2ccco2)cc1,-1.3,6.6,59.7*,6.5,0.0,-0.2,62.6*,
Cc1cccc2nc(-c3ccccc3)nc(N3CCC(O)(c4ccc(Cl)cc4)CC3)c12,0.8,1.8,41.5*,4.2,-1.0,7.4,22.5,
CCCCCCCCCCCCCCCC(O)C[N+](C)(C)CCO (stereo unspecified),2.7,4.5,54.6*,-3.1,1.4,6.9,47.4,ATG4B conf=56.3*
COc1ccc(-c2cc(C(F)(F)F)nc(SCc3cccc(C(=O)O)c3)n2)cc1,0.1,-3.1,43.6*,-4.7,-1.3,5.4,55.8*,
Cc1ccc(CS(=O)Cc2ccc(C(=O)NCc3ccccc3Cl)o2)cc1 (stereo unspecified),-2.9,-1.7,41.8*,8.6,4.4,-4.0,37.7,
Cc1noc(C)c1COc1ccc(C(=O)OCC(=O)NCc2ccccc2Cl)cc1,-2.1,0.7,44.9*,4.7,-2.7,-2.3,46.0,ATG4B conf=64.1*
CCOc1ccc(CCNC(=O)c2cc3ccsc3n2C)cc1OC,x,5.5,x,4.2,7.1,1.1,x,
CCn1cc(C(=O)OCC(=O)c2cc(C)n(-c3ccccc3)c2C)c(=O)c2ccc(C)nc21,-8.1,0.4,66.2*,-4.5,1.7,-0.2,68.3*,
Cc1cccn2c(=O)c(/C=C(\C#N)C(=O)NCc3ccco3)c(N3CCCCC3)nc12,1.8,3.1,62.7*,0.6,-1.4,-4.1,60.0*,
CCOC(=O)c1sc(N2C(=O)C(O)=C(C(=O)c3ccco3)C2c2ccco2)nc1C (stereo unspecified),2.0,4.1,5.0,-4.4,1.3,31.0,x,
